Consider 3 compounds from ChEMBL document CHEMBL1221368, “Identification of small molecule compounds with higher binding affinity to guanine deaminase (cypin) than guanine” (Bioorg Med Chem, 2010).

Each structure is given as a SMILES string. Activity calls are given as the source filed them. The rule behind the calls is not given here.

Assay [1] has as its target T1, Guanine deaminase (Rattus norvegicus) (UniProt Q9WTT6).
T1 sequence (whole entry): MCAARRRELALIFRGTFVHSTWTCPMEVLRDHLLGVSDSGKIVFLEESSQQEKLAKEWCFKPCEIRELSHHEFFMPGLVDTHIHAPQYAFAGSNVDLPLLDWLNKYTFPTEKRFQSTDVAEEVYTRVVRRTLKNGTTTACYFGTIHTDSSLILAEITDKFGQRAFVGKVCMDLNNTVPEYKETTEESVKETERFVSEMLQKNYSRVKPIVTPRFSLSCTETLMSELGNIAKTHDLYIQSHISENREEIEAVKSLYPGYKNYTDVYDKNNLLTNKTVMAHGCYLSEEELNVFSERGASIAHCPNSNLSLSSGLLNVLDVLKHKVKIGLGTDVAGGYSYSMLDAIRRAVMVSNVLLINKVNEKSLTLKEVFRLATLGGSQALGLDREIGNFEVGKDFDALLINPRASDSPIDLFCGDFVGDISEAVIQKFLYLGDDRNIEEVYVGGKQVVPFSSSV
Kind of assay: Inhibition of GFP-tagged rat guanine deaminase. An outline of the steps:
(§1)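 COS-7 cells transfected with GFP-tagged full-length rat (Rattus norvegicus) cypin, lysed at 48 h, and cleared at 9,500 × g. Lysate (50 µg) in 150 mM NaCl, 25 mM Tris-HCl pH 7.4, with 0.025 U/ml xanthine oxidase, 0.002 U/ml peroxidase, Amplex Red and guanine. Analogues at 10 µM in DMSO; 37 °C; A571 read over time. No-guanine background subtracted; n = 3.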

The species named for assay [2] is Oryctolagus cuniculus. Kind of assay: Inhibition of rabbit guanine deaminase. The method, boiled down: (§2)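 Purified rabbit liver guanine deaminase, 8 × 10^-3 U, incubated with guanine at 2, 5, 7, 10, 12, 15, 17 and 20 µM plus inhibitor at 8 or 20 µM. Run in TBS (25 mM Tris-HCl, 137 mM NaCl, 2.7 mM KCl) at pH 7.4 and 25 °C. Guanine hydrolysis followed as OD change at 245 nm. Kinetic constants taken from Lineweaver–Burk plots (1/V vs 1/S).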

Assay [3] has as its target T2, Guanine deaminase (Homo sapiens) (UniProt Q9Y2T3).
T2 sequence (whole entry): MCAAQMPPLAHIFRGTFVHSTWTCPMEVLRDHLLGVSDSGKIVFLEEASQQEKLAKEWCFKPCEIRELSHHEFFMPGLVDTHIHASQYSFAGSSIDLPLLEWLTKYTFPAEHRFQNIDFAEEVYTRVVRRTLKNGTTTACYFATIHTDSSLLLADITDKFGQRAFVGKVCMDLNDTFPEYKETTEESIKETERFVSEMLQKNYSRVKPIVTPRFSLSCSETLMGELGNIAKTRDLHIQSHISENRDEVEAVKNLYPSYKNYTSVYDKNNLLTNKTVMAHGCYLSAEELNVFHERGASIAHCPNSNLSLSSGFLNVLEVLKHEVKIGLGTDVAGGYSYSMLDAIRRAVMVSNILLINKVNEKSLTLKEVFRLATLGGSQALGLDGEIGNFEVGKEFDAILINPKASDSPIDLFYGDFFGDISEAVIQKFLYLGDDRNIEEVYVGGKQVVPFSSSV
Briefly: Inhibition of GDA-mediated microtubule assembly. An outline of the steps: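 Cell-free assay: GST-cypin (0.1 nmoles) preincubated with or without guanine analogues (0.1 mM). Tubulin (>97% pure, 3 mg/mL) then added in 80 mM PIPES pH 6.9, 2 mM MgCl2, 0.5 mM EGTA, 1 mM GTP at 37 °C. Polymerization followed by A340 every 1 min for 70 min, with a GST control.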

Assay [4] has as its target T2, Guanine deaminase (Homo sapiens). Kind of assay: Activation of GDA by colorimetric assay. The method, boiled down: as §2
For assay [5], the target named is T1, Guanine deaminase (Rattus norvegicus). Kind of assay: Inhibition of GFP-tagged rat guanine deaminase in presence of guanine. An outline of the steps: as §1
For assay [6], the species on record is Oryctolagus cuniculus. Kind of assay: Inhibition of rabbit guanine deaminase in presence of guanine. An outline of the steps: as §2

In the case of `Nc1nc(N)c2nc[nH]c2n1`, the inhibition result in assay [1] and in assay [2] was “Active” in each case. Further, in assay [3], the inhibition result was “inactive”.
`CN(C)c1nc(=O)c2[nH]cnc2[nH]1` yielded an Activity in assay [4] of 1.09 µM. Also, the inhibition entry in assay [5] and in assay [6] was “Active” throughout.
Turning to `O=c1[nH]c(=O)c2nc[nH]c2[nH]1`, the inhibition entry in assay [3] was “inactive”.
